High-throughput results from PubChem.
Most compounds without a hit are left out; they make up all but 4% or so of the library.
KCNQ1 act: potentiates or activates the human KCNQ1 potassium channel; P51787; CHO-K1 KCNQ1, thallium flux FluxOR fluorescence; active compounds read high; B-score at 10 µM; 310,000 tested, 0.35% active;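 active means fluorescence ratio B-score, a plate-corrected score, at least three library SD, with initial intensity B-score within 5 SD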
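Assay system: CHO-K1 cells stably expressing KCNQ1; Medium: assay buffer with matched DMSO; Also added: K+/Tl+ depolarizing stimulus; Dosing: single dose; Timing: dye 90 min, compound 20 min, room temperature; Measured by: kinetic FluxOR thallium fluorescence, 10-s 1-Hz baseline, 110-s post-stimulus read; Read-out: peak-minus-minimum fluorescence over initial fluorescence, negative-control normalized, B-scored.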
KCNK3 block: human KCNK3 channel inhibition, primary screen; 340,000 tested, 0.84% active; O14649; AID 602410; CHO-KCNK3 thallium flux, FluxOR fluorescence; active compounds read low; B-score at 10 µM;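 active means B-score under library mean minus 4 SD, starting fluorescence ratio at most library mean plus 5 SD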;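 further: more negative B-score means stronger inhibition of thallium flux through KCNK3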
KCNK9 inh: blocks the human KCNK9 two-pore domain potassium channel; Q9NPC2; HEK293 KCNK9, FluxOR thallium flux fluorescence; active compounds read low; B-score at 10 µM; 310,000 tested, 1.2% active;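 active means ratio B-score over 3 SD below the library mean, with starting fluorescence within 5 SD of its mean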;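 further: negative B-score means less thallium flux so channel inhibition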
KCNQ1 block: human KCNQ1 channel inhibition. CHO-K1 KCNQ1, FluxOR thallium flux fluorescence; active compounds read high. P51787. 310,000 tested, 1.3% active. B-score at 10 µM;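 active means compounds whose thallium flux B-score, printed positive for inhibition, exceeds three library SD while starting fluorescence stays within three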;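 further: channel opened by potassium depolarization with thallium stimulus after 20 min compound exposure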
hERG protect: compounds protecting human hERG from proarrhythmic drug block; Q12809; CHO-hERG, FluxOR thallium flux, dofetilide IC70 present; activation (rescue from dofetilide block), less the hit threshold, % at 10 µM; 310,000 tested, 0.51% active;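 active means activation above the mean of controls blocked by dofetilide plus 5 SD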;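 further: thallium influx through hERG after potassium depolarization seen as dye fluorescence rise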
PHOSPHO1 block: blocks human PHOSPHO1 phosphatase activity; Q8TCT1; recombinant PHOSPHO1, absorbance phosphatase assay; inhibition, % at 13.3 µM; 290,000 tested, 1.1% active; in the data active means inhibition above about 60%
Target sequence (Q8TCT1 whole entry, looked up): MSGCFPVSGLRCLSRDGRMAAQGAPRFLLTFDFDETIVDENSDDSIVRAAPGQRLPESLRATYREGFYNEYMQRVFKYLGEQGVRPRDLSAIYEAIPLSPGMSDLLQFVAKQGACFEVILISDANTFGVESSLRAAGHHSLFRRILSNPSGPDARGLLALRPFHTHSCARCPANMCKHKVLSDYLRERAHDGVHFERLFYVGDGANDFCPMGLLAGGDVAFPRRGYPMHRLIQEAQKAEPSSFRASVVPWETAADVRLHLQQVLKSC
KCNQ1 inh valid: reconfirmed blocker of the human KCNQ1 potassium channel. shares compounds with KCNQ1 block. KCNQ1 cell line, FluxOR thallium flux fluorescence. inhibition, % at 10 µM. 1,600 tested, 93% active. AID 588353;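 active means primary screen active, with duplicate mean exceeding buffer control mean plus 3 SD of buffer wells, cut at about 28% in these data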
CHO KCNQ1 ctr: KCNQ1 inhibitor counter-screen hit in parental CHO cells. 1,600 tested, 21% active. parental CHO-K1, FluxOR thallium flux fluorescence ratio; active compounds read low; zero means no signal rise above baseline. fluorescence ratio (Tl flux) at 10 µM. shares compounds with KCNQ1 block;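 active means mean of duplicate thallium-flux fluorescence ratios in parental host cells more than 5 SD below the buffer control mean, cut at about 0.38 in these data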;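 further: ratio is peak minus minimum fluorescence divided by baseline fluorescence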
KCNQ1 ephys val: confirmation of human KCNQ1 potassium channel inhibitors by electrophysiology; shares compounds with KCNQ1 block; KCNQ1-CHO cells, automated patch clamp current; calls only at 10 µM; 490 tested, 20% active; AID 624120;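 active means KCNQ1 current drop exceeding 3 SD of negative control wells, seen in both duplicate runs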;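 further: steady state current during a 2 s step from -80 to +40 mV; negative values mean current inhibition and positive values mean potentiation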
KCNQ2 spec: rat KCNQ2 inhibition in KCNQ1 inhibitor specificity screen; shares compounds with KCNQ1 block; KCNQ2 cells, FluxOR thallium flux fluorescence; inhibition, % at 10 µM; 1,600 tested, 71% active;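 active means mean percent inhibition of the KCNQ2 thallium signal more than 5 SD above the buffer-only control wells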;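 further: KCNQ2 expressed in CHO cells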
KCNQ1 KCNE1 spec: selectivity of KCNQ1 inhibitors: inhibition of human KCNQ1/KCNE1 channel | KCNQ1/KCNE1 cells, FluxOR thallium flux fluorescence | inhibition, % at 10 µM | shares compounds with KCNQ1 block | 1,600 tested, 77% active;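 active means mean percent inhibition of duplicate wells above the buffer-only control mean plus 3 SD of those controls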
Numbers stand for hits; . = inactive; / = no result shown; + = active, no number.

SMILES	KCNQ1 act	KCNK3 block	KCNK9 inh	KCNQ1 block	hERG protect	PHOSPHO1 block	KCNQ1 inh valid	CHO KCNQ1 ctr	KCNQ2 spec	KCNQ1 KCNE1 spec	others
CC(C)(C)C1CCC2(CC1)C(C#N)=C(SCC(=O)NC1CCCCC1)NC(=O)C2C#N (stereo unspecified)	.	.	.	9	.	.	72	.	72%	.
CC1(C)CC(=O)C2=C(C1)Nc1ccccc1NC2	.	.	.	7	.	.	.	.	.	.
CCN(CC)S(=O)(=O)c1ccc(N(C)C)c(NC(=O)C2CCCC2)c1	.	.	.	.	.	.	/	/	/	/
CCn1c(C)c(C)c2cc(C(=O)N3CCc4ccccc4C3)ccc21	.	.	.	7	.	.	114	.	113%	62%	KCNQ1 ephys val=.
c1ccc(CCNc2ccnc3cc4ccccc4cc23)cc1	.	.	-7.3	10	.	.	130	0.38	81%	118%
COc1ccc(NS(=O)(=O)c2c(C)n(C)c(=O)n(C)c2=O)cc1OC	.	.	.	.	.	.	/	/	/	/
N#Cc1c(Cl)nsc1NC(=O)c1ccccc1	.	.	.	6	.	.	.	.	.	.
CC(CCc1ccccc1)NC(=O)c1ccc(NC(=O)c2ccccc2)cc1 (stereo unspecified)	.	.	.	7	.	.	67.0	.	.	66.0%
Cc1cccc(NC(=S)N/N=C/c2ccc3c(c2)OCO3)c1	.	.	.	.	.	.	/	/	/	/
COc1ccc(-c2csc3ncnc(N4CCN(c5ccccc5O)CC4)c23)cc1	.	.	.	8	.	.	.	.	110.3%	.
CC(C)c1ccc(NC(=S)NCc2ccc3c(c2)OCO3)cc1	.	.	.	8	.	.	81.5	.	.	61.0%
Cc1ccc(-c2nn(-c3ccccc3)cc2/C=C(\C#N)C(=O)NCc2ccccc2)cc1	.	.	.	.	.	.	/	/	/	/
CCn1c(SCC(N)=O)nc2c1c(=O)n(C)c(=O)n2C	.	.	.	.	.	.	/	/	/	/
CCCCCCN1C=CC=C/C1=C/C=C(C#N)C#N	.	.	.	.	.	.	/	/	/	/
CCCCCCCCNc1ncnc2ccccc12	.	.	.	9	.	.	125.0	0.372	75.7%	117.5%
Cc1cc2c(cc1S(=O)(=O)N1CCc3ccccc31)NC(=O)CO2	.	.	.	.	.	.	/	/	/	/
O=C(CSc1ccc2nnc(-c3cccc(F)c3)n2n1)N1CCCc2ccccc21	.	.	.	.	.	.	/	/	/	/
O=c1ccc(NS(=O)(=O)c2ccccc2)cn1Cc1ccc(Cl)c(Cl)c1	.	.	.	.	.	.	/	/	/	/
COc1cc(OC)cc(C(=O)NCC(=O)OCC(=O)N2CC(C)CC(C)C2)c1 (stereo unspecified)	.	.	.	.	.	.	/	/	/	/
CCOc1ccc2[nH]c3c(NCC(C)C)ncnc3c2c1	.	.	.	6	.	.	69.0	.	93.7%	69.5%
Cc1ccccc1C(=O)Nc1ccccc1NC(=O)c1ccccc1Br	.	.	.	.	.	.	/	/	/	/
Cc1ccc(S(=O)(=O)Nc2ccccc2CNc2ccc(Br)cn2)cc1	.	.	-7.56	7	.	.	109.0	0.373	103.0%	151.5%
